HSF1 activator – increases HSF-1 driven luciferase reporter signal | NIH3T3-HGL HSF-1 luciferase reporter, MG132, 8 h; 100% = twice DMSO control signal | activation, % at 9 µM | 300,000 compounds, 1.7% hits | AID 504408;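 active = mean replicate activation of at least 50% with a set share of replicates each reaching 50%; inconclusive = only one of those two conditions met; inactive = mean below 50% and too few replicates reaching it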
PHOSPHO1 inh – inhibitors of human PHOSPHO1 phosphatase; Q8TCT1; recombinant PHOSPHO1, absorbance phosphatase assay; inhibition, % at 13.3 µM; 290,000 compounds, 1.1% hits; AID 1565; in the data active = inhibition above about 60%
Target sequence (Q8TCT1 whole entry, looked up): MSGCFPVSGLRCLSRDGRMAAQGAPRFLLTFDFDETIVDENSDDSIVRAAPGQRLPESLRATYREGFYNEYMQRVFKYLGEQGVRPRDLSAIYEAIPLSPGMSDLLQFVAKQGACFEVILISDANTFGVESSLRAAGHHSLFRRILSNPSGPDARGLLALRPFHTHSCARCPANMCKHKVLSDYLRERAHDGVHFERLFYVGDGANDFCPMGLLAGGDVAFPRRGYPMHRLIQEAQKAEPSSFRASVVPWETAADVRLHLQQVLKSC
AI-2 QS modul – Vibrio harveyi AI-2 quorum sensing modulation; Vibrio harveyi JMH597 AI-2 luminescence/OD600 ratio, 9 h; active compounds read low; strain lacks LuxN and CqsS sensors; 0 = neutral-control median; activity change, % at 7.5 µM; 300,000 compounds, 0.4% hits; AID 2094; in the data active = activity change below about -75%, passing the limit was not always enough; inconclusive = no clear call, values can overlap the other calls;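 also: luminescence divided by OD600 gain over 9 h not by final OD600 alone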
HSF1 inh – HSF1 inhibition; NIH3T3-HGL HSE-luciferase, MG132-induced, luminescence 8 h; active compounds read low; activity change, negative = inhibition, % at 7.5 µM (by protocol); 300,000 compounds, 0.77% hits; AID 2098;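 active = more than half of replicate wells show activity change below -50%, luminescence cut by over half; inconclusive = some wells, but at most half, below -50%; inactive = no replicate well below -50%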;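 also: luciferase reports HSF-1 transcriptional activity via heat shock element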
ALR inh – blocks human ALR sulfhydryl oxidase activity. P55789. purified ALR, DTT oxidation, H2O2 HRP-luminol luminescence. inhibition, % (test concentration not listed). 290,000 compounds, 3.8% hits. AID 485317;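 active = mean replicate inhibition above about 79%, with every replicate also reaching it, limit read from the data; inconclusive = only one of the two criteria met; inactive = mean below limit and not every replicate reaching it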
HCV core dimer – HCV core protein dimerization inhibition; inhibition, % at 5 µM; 300,000 compounds, 0.33% hits; TR-FRET GST/Flag-core106 dimerization, 1536-well;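 active = inhibition above the mean of all tested compounds plus 3 SD, set per screening campaign, cut at about 45% in these data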
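Test system: GST/Flag-tagged HCV core106 proteins; Medium: KF-containing HEPES buffer, pH 7.45, DTT, CHAPS, BSA; Times: compound-protein-antibody incubation 4 h at 22.5 °C; Detection: TR-FRET 671 and 617 nm emission; Benchmarks: wells lacking GST-core106 and wells with excess unlabelled core106.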
Of the large screens only hits and unclear results are named; the others gave an inactive call; ! = a repeat was not active. Only some compounds are listed: those with a hit (about 6.8% of all), similar ones and a draw of the others.

Cc1ccc2c(c1)sc1nc(=O)n(-c3ccccc3)c(=O)n12	HSF1 activator 58
Cc1ccc(NC(=O)CSc2nccn2Cc2ccccc2)cc1C	PHOSPHO1 inh 86.0, ALR inh 98.3
COc1ccc(C2CC(c3ccccc3)=NN2C(=O)CN2N=NC3C(=O)N(c4cccc(F)c4)C(=O)C32)cc1 (configuration not stated)	none
CCn1c(COc2ccccc2C)nnc1SCC(=O)CC(=O)Nc1ccccc1	PHOSPHO1 inh 69
O=[N+]([O-])c1cccc(S(=O)(=O)N2CCN(c3ccccn3)CC2)c1	none
COc1ccc(N2CCN(c3n[nH]c(N)n3)CC2)cc1	ALR inh 98
CCN(CC)c1ccc(CNc2nc3ccccc3n2C(C)C)cc1	none (no result: ALR inh)
CCN(Cc1ccccc1)C(=O)C1CCN(CC2CC=CCC2)CC1 (configuration not stated)	none
CCOc1ccc(-n2ccnc(SCC(=O)Nc3ccc(OC)cc3OC)c2=O)cc1	none (no result: PHOSPHO1 inh, ALR inh)
CC1(C(=O)OCC(=O)NNC(=O)COc2ccc(Cl)cc2)CC1(Cl)Cl (configuration not stated)	none (no result: PHOSPHO1 inh)
COc1ccc(S(=O)(=O)N2CCN(CC(=O)NC3CC3)CC2)cc1	PHOSPHO1 inh 62
Oc1ccc(C2CNCCc3c2cc(O)c(O)c3Cl)cc1 (configuration not stated)	ALR inh 99! (no result: PHOSPHO1 inh)
CC(C)(C)Cc1nnc(NC(=O)c2ccc3c(c2)OCO3)s1	HSF1 activator 58
CCc1ccccc1OCCOc1ccc(C)cc1OC	PHOSPHO1 inh 60
COc1ccc(NC(=O)CSc2ccc3c(c2)OCCO3)cc1	ALR inh 98 (no result: HSF1 activator, PHOSPHO1 inh, AI-2 QS modul, HSF1 inh, HCV core dimer)
COc1ccc(/C=N/N2CCOCC2)cc1OCc1ccccc1	none
Cn1cc(CNCc2ccc(-n3cccn3)cc2)c(-c2ccccc2F)n1	none
O=C(NCc1cccs1)c1ccccc1[N+](=O)[O-]	HSF1 inh -70
CC(=O)c1cccc(NC(=O)CSc2nc(=O)n(Cc3ccccn3)c3c2CCC3)c1	ALR inh 98.9 (no result: PHOSPHO1 inh)
S=C(Nc1ccccc1)N1CCCCC1	none
CCOC(=O)N1CCN(C(=O)CNC(=O)c2ccc(Br)o2)CC1	none (no result: HCV core dimer)
CCOC(=O)Cn1c(=O)oc2cc(S(=O)(=O)Nc3ccc(N(CC)CC)cc3C)ccc21	ALR inh 99
CC(C)CN(C(=O)c1ccc(F)cc1F)c1c(N)n(CC(C)C)c(=O)[nH]c1=O	none (no result: AI-2 QS modul)
O=C(CSc1ccccc1F)NCCN1C(=O)CSC1=O	none (no result: HSF1 activator, PHOSPHO1 inh, AI-2 QS modul, HSF1 inh, HCV core dimer)
O=[N+]([O-])c1ccc2[nH]ncc2c1	none (no result: ALR inh)
COc1ccc(-c2c3c([nH]c(=S)c2C#N)CCC3)cc1	none (no result: HSF1 activator, AI-2 QS modul, HSF1 inh, ALR inh, HCV core dimer)
Cc1ccc(/C=C/C(=O)N2CC(C)CC(C)C2)o1 (configuration not stated)	HSF1 activator 51
C/C(=C\C(=O)c1ncc(C(F)(F)F)cc1Cl)N(C)C	none (no result: ALR inh)
O=C(Cn1cc([N+](=O)[O-])cn1)N1CCc2ccccc2C1	PHOSPHO1 inh 61.0
CC1(C)CC(=O)c2cc(C(=O)NCc3ccco3)c(=O)n(-c3ccccc3)c2C1	none
Cc1c(NC(=O)C2CC(c3ccc(F)cc3)=NO2)c(=O)n(-c2ccccc2)n1C (configuration not stated)	HSF1 inh -84
CCCOc1ccc(-c2c(C(=O)N/N=C/c3ccccc3OCC)nnn2-c2nonc2N)cc1	HSF1 inh -69 (no result: ALR inh)
CCCCOc1ccc(C(=O)CCN2CCOCC2)cc1	ALR inh 98
COc1cc(/C=N/N2CCOCC2)ccc1OCc1ccc(Cl)cc1	HSF1 activator 80

Screening data: PubChem BioAssay, several laboratories
